Assay results taken from EPA's CvTdb concentration-time database.

Tests used:
[1] = tested on: Rat; assay: concentration in plasma after dosing; conditions: 3 h; dosed: alpha-Thujone; 50 mg/kg; oral; Female; Harlan Sprague Dawley
[2] = tested on: Rat; assay: concentration in plasma after dosing; conditions: 5 min; dosed: alpha-Thujone; 50 mg/kg; oral; Female; Harlan Sprague Dawley
[3] = tested on: Rat; assay: concentration in brain after dosing; conditions: 10 min; dosed: alpha-Thujone; 50 mg/kg; oral; Female; Harlan Sprague Dawley
[4] = tested on: Rat; assay: concentration in plasma after dosing; conditions: 10 min; dosed: alpha-Thujone; 25 mg/kg; oral; Male; Harlan Sprague Dawley
[5] = tested on: Rat; assay: concentration in plasma after dosing; conditions: 0.5 h; dosed: alpha-Thujone; 50 mg/kg; oral; Male; Harlan Sprague Dawley
[6] = tested on: Rat; assay: concentration in brain after dosing; conditions: 10 min; dosed: alpha-Thujone; 25 mg/kg; oral; Male; Harlan Sprague Dawley
[7] = tested on: Rat; assay: concentration in brain after dosing; conditions: 0.5 h; dosed: alpha-Thujone; 25 mg/kg; oral; Male; Harlan Sprague Dawley
[8] = tested on: Rat; assay: concentration in plasma after dosing; conditions: 10 min; dosed: alpha-Thujone; 50 mg/kg; oral; Female; Harlan Sprague Dawley
[9] = tested on: Rat; assay: concentration in brain after dosing; conditions: 3 h; dosed: alpha-Thujone; 50 mg/kg; oral; Female; Harlan Sprague Dawley
[10] = tested on: Rat; assay: concentration in plasma after dosing; conditions: dosed: Pyridine, 5 mg/kg, oral, Male, F344
[11] = tested on: Rat; assay: concentration in plasma after dosing; conditions: 10 min; dosed: Pyridine; 10 mg/kg; oral; Male; F344
[12] = tested on: human; assay: amount in urine after dosing (umol)
Summary of the method: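 A PubMed search, classifier screening and manual review identified published in vivo toxicokinetic studies, which together with two structured collections supplied concentration-versus-time and amount-versus-time points. Points were mostly digitised from plot screenshots with WebPlotDigitizer, otherwise copied from tables. Dose, route, subject details and medium were hand-curated from each paper, and sampling and analytical methods are those of the sources, often unreported.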

[13] = tested on: Rat; assay: concentration in plasma after dosing; conditions: dosed: Methyleugenol, 37 mg/kg, iv, Male, F344
[14] = tested on: Rat; assay: concentration in plasma after dosing; conditions: dosed: Methyleugenol, 37 mg/kg, iv, Female, F344
[15] = tested on: Rat; assay: concentration in plasma after dosing; conditions: dosed: Methyleugenol, 37 mg/kg, iv, Female, F344; remark: listed apart in the source
[16] = tested on: Rat; assay: concentration in plasma after dosing; conditions: 6 h; dosed: Primidone; 30 mg/kg; oral; Female; F344
[17] = tested on: Mouse; assay: concentration in plasma after dosing; conditions: 10 min; dosed: 2-Hydroxy-4-methoxybenzophenone; 500 mg/kg; oral; Female; B6C3F1
[18] = tested on: Mouse; assay: concentration in plasma after dosing; conditions: 3 h; dosed: 2-Hydroxy-4-methoxybenzophenone; 250 mg/kg; oral; Male; B6C3F1
[19] = tested on: Mouse; assay: concentration in plasma after dosing; conditions: 0.25 h; dosed: 2-Hydroxy-4-methoxybenzophenone; 500 mg/kg; oral; Male; B6C3F1
[20] = tested on: Mouse; assay: concentration in plasma after dosing; conditions: 3 h; dosed: 2-Hydroxy-4-methoxybenzophenone; 250 mg/kg; oral; Female; B6C3F1
[21] = tested on: Rat; assay: concentration in plasma after dosing; conditions: dosed: 2,4-Dichlorophenoxyacetic acid, 7.0 mg/kg, oral, Male, Sprague-Dawley
[22] = tested on: Rat; assay: concentration in kidney after dosing; conditions: 6 h; dosed: Perfluorohexane-1-sulphonic acid – potassium salt; 16 mg/kg; oral; Female; F344

CC(C)[C@]12CC(=O)[C@H](C)[C@H]1C2 [alpha-Thujone]
Conditions	concentration in brain [ng/g]	concentration in plasma [ng/mL]
[1]	–	244
[2]	–	343
[3]	1800	–
[4]	–	872
[5]	–	2180
[6]	2000	–
[7]	285	–
[8]	–	1160
[9]	858	–

c1ccncc1 [Pyridine]
[10]
Conditions	concentration in plasma [ng/mL]
1 h	2530
8 h	1390

Conditions	concentration in plasma [ng/mL]
[11]	5480

CC(C)(O)CO [2-methyl-1,2-propanediol]
amount in urine, [12], inhalation, duration: 4 hr
Conditions	dosed: ethyl tert-butyl ether	dosed: methyl tert-butyl ether
0 h, 4.5 ppm	0.545	1.1
0.1089 h, 38.7 ppm	–	7.53
0.1579 h, 40.6 ppm	3.98	–
5.975 h, 4.5 ppm	2.4	–
6 h, 40.6 ppm	14.9	–
6.195 h, 38.7 ppm	–	37
6.261 h, 4.5 ppm	–	3.42
11.95 h, 38.7 ppm	–	45.2
12 h, 40.6 ppm	24.1	–
12.1 h, 4.5 ppm	–	4.96
12.15 h, 4.5 ppm	2.89	–
18 h, 40.6 ppm	19.9	–
18.07 h, 4.5 ppm	3.11	–
18.16 h, 4.5 ppm	–	2.54
18.22 h, 38.7 ppm	–	35.6
23.96 h, 38.7 ppm	–	26
24 h, 4.5 ppm	–	3.2
24 h, 40.6 ppm	12.5	–
24.03 h, 4.5 ppm	2.35	–
29.89 h, 40.6 ppm	7.97	–
30.14 h, 38.7 ppm	–	28.1
30.16 h, 4.5 ppm	–	2.54
30.2 h, 4.5 ppm	1.53	–
35.98 h, 38.7 ppm	–	17.1
36 h, 4.5 ppm	–	1.32
36.11 h, 40.6 ppm	7.37	–
36.16 h, 4.5 ppm	1.04	–
42.11 h, 40.6 ppm	4.98	–
42.12 h, 4.5 ppm	0.655	–
42.15 h, 38.7 ppm	–	8.9
42.16 h, 4.5 ppm	–	0.662
48 h, 38.7 ppm	–	5.48
48.11 h, 40.6 ppm	3.19	–
48.3 h, 4.5 ppm	0.6	–
54.05 h, 40.6 ppm	2.39	–
54.07 h, 38.7 ppm	–	4.79
60.03 h, 38.7 ppm	–	3.42
60.16 h, 40.6 ppm	2.19	–
66.09 h, 38.7 ppm	–	3.42
66.11 h, 40.6 ppm	1.59	–
71.95 h, 38.7 ppm	–	1.37
72.05 h, 40.6 ppm	1.59	–

amount in urine, [12], dosed: methyl tert-butyl ether, oral
Conditions	5 mg	15 mg
0 h	0.0411	–
5.848 h	–	2.13
6.268 h	0.795	–
12.12 h	1.23	3.38
17.99 h	–	2.7
18.39 h	1.15	–
24.17 h	–	1.82
24.44 h	0.658	–
30.03 h	–	1.82
30.29 h	0.616	–
36.11 h	–	1.02
36.35 h	0.384	–
41.98 h	–	0.46
42.2 h	0.233	–
48.05 h	–	0.462
48.26 h	0.123	–
53.91 h	–	0.224
54.42 h	0.123	–
59.78 h	–	0.146
60.27 h	0.0411	–
65.95 h	–	0.0276

C=CCc1ccc(OC)c(OC)c1 [Methyleugenol]
Conditions	concentration in plasma [ng/mL]
[13], 0.25 h	8180
[13], 1.5 h	878
[14], 3 h	158
[14], 5 min	28900
[15], 0.5 h	1520
[15], 0.75 h	768

CCC1(c2ccccc2)C(=O)NCNC1=O [Primidone]
Conditions	concentration in plasma [ng/mL]
[16]	12100

O=C(c1ccccc1)c1ccc(O)cc1O [2,4-Dihydroxybenzophenone]
Conditions	concentration in plasma [ng/mL]
[17]	4250
[18]	371
[19]	2740
[20]	133

O=C(O)COc1ccc(Cl)cc1Cl [2,4-Dichlorophenoxyacetic acid]
[21]
Conditions	concentration in plasma [ng/mL]
0.25 h	8070
0.5 h	14500
2 h	4090
2.5 min	7170
3 h	3180
4 h	3720
5 h	4480
6 h	1890
10 min	14700

O=S(=O)([O-])C(F)(F)C(F)(F)C(F)(F)C(F)(F)C(F)(F)C(F)(F)F.[K+] [Perfluorohexane-1-sulphonic acid – potassium salt]
Conditions	concentration in kidney [ng/g]
[22]	36400
